NSD2 inh: NSD2 (human) methyltransferase inhibition. O96028. NSD2 peptide methylation, AlphaScreen, 120 min. inhibition, % at 12.5 µM. 0.54% of 310,000 active. AID 743445; in the data active = inhibition above about 50%
CASP6 VEID inh: caspase-6 (human) enzyme inhibition; P55212; purified caspase-6, Z-VEID-R110 cleavage fluorescence; inhibition, % at 12.5 µM; 0.53% of 350,000 active;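 active = mean inhibition across replicates at least about 35%, with every replicate also reaching that limit, limit read from the data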
UCH37 inh: blocks the human deubiquitinase UCH37. Q9Y5K5. purified proteasome/UCH37, Ub-AMC cleavage fluorescence. inhibition, % (no concentration beside the values). 0.33% of 330,000 active;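 active = mean inhibition over replicate wells above about 20%, limit read from the data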
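System: Proteasome-associated human UCH37 deubiquitinase; Input: 0.15 nM proteasome in added enzyme buffer; Also added: Ub-AMC substrate from 1 µM stock; Incubation: 30 min compound-proteasome preincubation then 25 min substrate reaction, room temperature; Detection: fluorescence, ex 355 nm, em 460 nm; Read-out: % inhibition of Ub-AMC cleavage fluorescence; Benchmarks: no-proteasome and no-compound wells.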
TDP2 absorb: blocks human TDP2 phosphodiesterase activity; recombinant TDP2, T5PNP hydrolysis, p-nitrophenol absorbance 415 nm; 0.34% of 370,000 active; inhibition, % at 12.8 µM; O95551;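 active = inhibition above the mean of all tested compounds plus 3 SD, set per campaign, cut at about 25% in these data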
Target sequence (O95551 whole entry, looked up): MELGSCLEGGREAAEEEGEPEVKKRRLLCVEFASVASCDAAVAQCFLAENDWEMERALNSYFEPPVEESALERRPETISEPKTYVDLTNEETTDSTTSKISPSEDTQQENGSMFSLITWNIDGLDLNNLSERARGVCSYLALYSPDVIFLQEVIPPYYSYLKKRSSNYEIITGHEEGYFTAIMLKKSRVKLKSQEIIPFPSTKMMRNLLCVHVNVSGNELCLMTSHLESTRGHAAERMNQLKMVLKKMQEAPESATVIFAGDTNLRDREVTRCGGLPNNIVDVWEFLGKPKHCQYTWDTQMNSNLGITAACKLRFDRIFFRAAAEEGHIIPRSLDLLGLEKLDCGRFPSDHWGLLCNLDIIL
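System – recombinant human TDP2 · Amount – 120 nM TDP2 per well · Buffer or medium – Mg2+-containing Tris-HCl buffer, pH 7.5 · Reagent – T5PNP substrate, 5 mM · Dosing – 12.8 µM single point, 1% DMSO · Incubation – 2 h at 37 °C · Measured by – epi absorbance · Read-out basis – percent inhibition · Benchmarks – high control without enzyme, low control DMSO plus TDP2 · Repeats – singlicate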
LEDGF integ inh: blocks HIV-1 LEDGF/p75-dependent DNA integration; TR-FRET IN-LEDGF/p75 DNA integration, Eu/Cy5; inhibition, % at 3.7 µM; 0.64% of 370,000 active; AID 743269;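 active = inhibition above the screen-wide mean plus 3 SD, cut at about 13% in these data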;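 also: signal is the Cy5 over europium emission ratio at 671 and 618 nm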
IN multimer act: HIV-1 integrase multimerization activation, counter-screen; shares compounds with LEDGF integ inh; TR-FRET HIV-1 integrase multimerization, biochemical; activation, % at 7.7 µM; 17% of 2,000 active; AID 1053131; in the data active = activation above about 8.9%
TR-FRET interf: TR-FRET optical interference, LEDGF/p75 integration counter-screen; inhibition, % at 7.7 µM; 2,000 tested, under 10 active; AID 1053135; TR-FRET optical interference counterscreen, HIV-1 IN multimerization; shares compounds with LEDGF integ inh;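 active = inhibition above the mean over all tested compounds plus 3 SD, which no compound reached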
IN-LEDGF confirm: LEDGF/p75-dependent HIV-1 integration inhibition, confirmation; shares compounds with LEDGF integ inh; TR-FRET LEDGF/p75-dependent HIV-1 integration, biochemical; inhibition, % at 3.7 µM; 36% of 2,000 active; AID 1053136; in the data active = inhibition above about 14%
Each line names hits and unclear results; the compound was inactive in the other large screens (follow-up assays come after a bar, where shown). Most compounds without a hit are left out; they make up all but 1.3% or so of the library.

O=C(CCCC(=O)c1ccccc1)Nc1ccc(F)cc1	none
CN1C(=O)N(C)C2(c3ccccc3)Nn3c(sc(=Cc4ccccc4)c3=O)=NC12c1ccccc1 (configuration not stated)	none (no result: NSD2 inh, CASP6 VEID inh, TDP2 absorb, LEDGF integ inh)
O=C(CNC(=O)c1ccc2c(c1)OCCO2)N/N=C/c1ccc(Cl)cc1	none (no result: UCH37 inh)
O=c1c2ccccc2nc2n1CCC2	LEDGF integ inh 15 (no result: CASP6 VEID inh) | IN multimer act inactive | TR-FRET interf inactive | IN-LEDGF confirm 34
Cc1ccc(C(=O)Nc2nc(-c3ccccc3)c(-c3ccccc3)o2)cc1	LEDGF integ inh 21 (no result: CASP6 VEID inh) | IN multimer act inactive | TR-FRET interf inactive | IN-LEDGF confirm 23
CC(=NNC(=O)C1CC1)c1ccc(C)c(C)c1	none (no result: NSD2 inh, CASP6 VEID inh, TDP2 absorb, LEDGF integ inh)
Cc1ccc2occ(/C=N/NC(=O)[C@@H](N)Cc3ccccc3)c(=O)c2c1	none (no result: UCH37 inh)
COc1ccc(C=NNC(=S)Nc2ccccc2[N+](=O)[O-])cc1O	none (no result: NSD2 inh, CASP6 VEID inh, TDP2 absorb, LEDGF integ inh)
CCOC(=O)c1cnc(SCC(=O)NNC(=O)c2ccco2)nc1N	LEDGF integ inh 72 (no result: NSD2 inh) | IN multimer act inactive | TR-FRET interf inactive | IN-LEDGF confirm inactive
N#Cc1c(NC(=O)CSc2ncnc3sccc23)oc(-c2ccco2)c1-c1ccco1	LEDGF integ inh 27 (no result: CASP6 VEID inh) | IN multimer act 14 | TR-FRET interf inactive | IN-LEDGF confirm 58
COc1cccc(C=NNc2cc(Cl)nc(C)n2)c1O	none (no result: NSD2 inh, CASP6 VEID inh, TDP2 absorb, LEDGF integ inh)
C[C@@H]1[C@H](O)[C@@H](C)/C=C/C=C/C=C/C=C/C=C/C=C/C=C/[C@H](OC2O[C@H](C)[C@@H](O)[C@H](N)[C@@H]2O)C[C@@H]2O[C@](O)(C[C@@H](O)C[C@@H](O)[C@H](O)CC[C@@H](O)C[C@@H](O)CC(=O)O[C@H]1C)C[C@H](O)[C@H]2C(=O)O (some centres not stated)	LEDGF integ inh 32 (no result: NSD2 inh, CASP6 VEID inh, UCH37 inh) | IN multimer act inactive | TR-FRET interf inactive | IN-LEDGF confirm 78
CC1Cc2ccccc2N1C(=O)c1ccc(F)c(S(=O)(=O)N2CCOCC2)c1 (configuration not stated)	LEDGF integ inh 26 | IN multimer act inactive | TR-FRET interf inactive | IN-LEDGF confirm inactive
O=C(NN=CCCc1ccccc1)c1ccccc1	none (no result: NSD2 inh, CASP6 VEID inh, TDP2 absorb, LEDGF integ inh)
O=C(CCNS(=O)(=O)c1ccccc1)NNC(=O)C1COc2ccccc2O1 (configuration not stated)	LEDGF integ inh 14 (no result: NSD2 inh) | IN multimer act inactive | TR-FRET interf inactive | IN-LEDGF confirm inactive
N=C1/C(=C\c2ccc(SCc3ccco3)o2)C(=O)N=C2SC=NN12	LEDGF integ inh 49 (no result: NSD2 inh, CASP6 VEID inh) | IN multimer act inactive | TR-FRET interf inactive | IN-LEDGF confirm 50
COc1cc(C2OCC3C(c4ccc(OC5OC(CO)C(O)C(O)C5O)c(OC)c4)OCC23)ccc1O (configuration not stated)	LEDGF integ inh 32 (no result: NSD2 inh) | IN multimer act 34 | TR-FRET interf inactive | IN-LEDGF confirm 15
CC1C/C=C/C=C/C=C/C=C/C(O[C@@H]2O[C@H](C)[C@@H](O)[C@H](N)[C@@H]2O)CC2OC(O)(CC(O)CC3OC3/C=C/C(=O)O1)CC(O)C2C(=O)O (some centres not stated)	CASP6 VEID inh 45, LEDGF integ inh 21 (no result: NSD2 inh, UCH37 inh) | IN multimer act inactive | TR-FRET interf inactive | IN-LEDGF confirm 35
COCCCNC(=O)/C(C#N)=C/c1ccc(OCC(=O)O)c(OC)c1	CASP6 VEID inh 41, LEDGF integ inh 17 | IN multimer act 23 | TR-FRET interf inactive | IN-LEDGF confirm 36
C=CCSc1nc2sc3c(c2c(=O)n1-c1ccc(C)cc1)CCN(C)C3	LEDGF integ inh 34 | IN multimer act inactive | TR-FRET interf inactive | IN-LEDGF confirm inactive
COc1ccc(C=NNC(=O)c2cc(O)c(O)c(O)c2)cc1Cn1cc([N+](=O)[O-])cn1	none (no result: NSD2 inh, CASP6 VEID inh, TDP2 absorb, LEDGF integ inh)
CCc1ccc(N2C=C(C(=O)OC)C(c3cccc4ccccc34)C(C#N)=C2N)cc1 (configuration not stated)	LEDGF integ inh 22 (no result: NSD2 inh, UCH37 inh) | IN multimer act inactive | TR-FRET interf inactive | IN-LEDGF confirm inactive
c1ccc(CNc2nc(-c3cccnc3)nc3ccccc23)cc1	none
N#Cc1c(-c2ccccc2)nc(SCC(=O)NC2CCCCC2)[nH]c1=O	none
CC(C)(C)c1ccc(C=NNC(=O)C2CCCC2)cc1	none (no result: NSD2 inh, CASP6 VEID inh, TDP2 absorb, LEDGF integ inh)
Cc1ccc([N+](=O)[O-])cc1N1C(=O)CSC1=NNC(=O)c1cccnc1	none (no result: NSD2 inh, CASP6 VEID inh, TDP2 absorb, LEDGF integ inh)
O=C(O)COc1ccccc1C=NNC(=O)CN1CCN(Cc2ccc(Cl)cc2)CC1	none (no result: NSD2 inh, CASP6 VEID inh, TDP2 absorb, LEDGF integ inh)
